Reference: the EternaBench riboswitch data

Tested on: MS2 coat protein
Assay: apparent Kd, MS2 coat protein; higher = weaker binding; RNA-MaP array; FMN 200 µM where present
In short: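 Each design was made on Illumina sequencing-chip clusters by stalled E. coli RNA polymerase and titrated with SNAP-549-labelled MS2 coat protein from 0.7 or 1.5 nM, doubling to 3 µM, in the absence and then the presence of constant ligand. The buffer was 100 mM Tris-HCl pH 7.5, 80 mM KCl, 4 mM MgCl2, BSA, DTT, yeast tRNA and Tween-20. The apparent Kd is the median of filtered per-cluster fits of binding curves, with green signal normalised to red-channel RNA signal and control-cluster median Fmax.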

[1] = designed as: OFF switch for flavin mononucleotide, no ligand
[2] = ligand present: flavin mononucleotide, designed as: OFF switch for flavin mononucleotide
[3] = designed as: ON switch for flavin mononucleotide, no ligand
[4] = ligand present: flavin mononucleotide, designed as: ON switch for flavin mononucleotide

Sequence | apparent Kd [1] | apparent Kd [2] | apparent Kd [3] | apparent Kd [4]
AAUUCGUCAGGAUAUGCAUGUAAUUGUUACAUUUCUCCGUUGCAGAAGGGACAUGAGGAUCACCCAUGUAAGUC | 29.7 nM | 28.7 nM | – | –
GCGCCGCAGCGGUACACGAGACAUGAGGAUCACCCAUGUGACAGAAGGGACUUGUUAAAGGUAGGUCAGGAUAUGUCUUAAAAG | – | – | 184 nM | 56.5 nM
UUAUACAUGAGGAUCUCCCAUGACAUGAGGAUCACCCAUGUGCAGGAUAUACGUGUUAUAAUAUAGUAGAAGGGCAGACUAUAU | 41.1 nM | 74.3 nM | – | –
GUAAAUCAUGUAGGAUAUGCAUGGCGAAGCUACGCAGAAGGACAUGAGGAUCACCCAUGUGCUAGCUACCGAGUUCGGUGGCAA | 77.1 nM | 354 nM | – | –
AGACCCUGAACGAAAUCAUACAGUCAGGAUAUACAUGAGGAUCACCCAUGUGCGUACCAACUCGUGUAGAAGGGACUUUCAGGG | 12.3 nM | 30.2 nM | – | –
AUCAGCUUGUCAGGAUAUGCGUGUCAACGAAAGUAGACAAUCUUAAUAACAUGAGGAUCACCCAUGUAGAAGGGACGAGCUGAU | 18.2 nM | 20.3 nM | – | –
CCACCCUGAGGAUAUCCACCCUCAUACAUGAGGAUCACCCAUGUUCAUCCCUGAGUACCCGGAGAAGGCAGAUUCC | 60.3 nM | 50.6 nM | – | –
UUAAAUCAUGUAGGAUAUGCAUGGCGAAGCUACGCAGAAGGACAUGAGGAUCACCCAUGUUCUAGCUACCGAGAACGGUGGCAA | 19.1 nM | 74.1 nM | – | –
AUCCUACAUGAGGAUCACCCAUGUGACGCCUCGAUAGGAUAUGCGUGUGCCUUGGCGCAUGCAGAAGGAUUGUUGC | – | – | 149 nM | 195 nM
CCAUUUCUGUAAGGAUAUAUAAACAUGACGAUACAUGAGGAUCACCCAUGUGUAGAAGGUACAAAUACAUAUAAUGCAAUGUUC | 14.8 nM | 13 nM | – | –
GUUGAGUGAGAGAAGGCCAGUUGGGAAAAUGAUCGACAGUGUACAGCGUGGAGGAUAUCUCAACAUGAGGAUCACCCAUGUAUA | – | – | 186 nM | 12.3 nM
CCCUCAACAUGAGGAUCACCCAUGUAGGAUAUCGCUAUUGUAAUCAUGAAACAUGAUUACAAUAGCGAGAAGGACAUAUGACCC | 21.5 nM | 99.6 nM | – | –
GCACGGAUGGUAGGAUAUCAUUGCGAUUAGCUAUGAGAAGGGCCACAUGAGGAUCACCCAUGUCCUCUAAUUAGCCUUCCGUGC | 101 nM | 101 nM | – | –
UUGGUUGUCGUAGGAUAUGUAGGAUAUUCCUACAUGAGGAUCACCCAUGUUCGCAUGGAAGAAGGACAGAAGGACGAUGACCAG | – | – | 1240 nM | 9.67 nM
CAUGUCCUCACAGGAUAUGCACCACUUUGUGGUGCAGAAGGGUGGAUACAUGAGGAUCACCCAUGUGGACAUGAUAUAUUUAAU | – | – | 608 nM | 57.2 nM
CUCAUGUGAGGAUAUCAGUAGUAAAAAAAAAAAAUUACUACUGAGAAGGCACAUGAGGAUCACCCAUGUGACUU | 34.8 nM | 30.6 nM | – | –
GAGUUACAUGAGGAUCACCCAUGUGGUUGUGGAUAAGGAUAUAUGGUAGGAGGAGGAAUGAUAGAAGGUAUUAGGG | – | – | 69 nM | 45.5 nM
AUCAGCUCGUCAGGAUAUACGGCACUGCGUCAGCAGUGUGGUAAGAUCACAUGAGGAUCACCCAUGUAGAAGGGACGAGCUGAU | 8.06 nM | 84.6 nM | – | –
UCCUCGAUGUAGAAGGCCGCGUCCGGCUCACGCGGAGGAUAUACAUGAGGAUCACCCAUGUGUCUGUGGCUAAUAUGGUACGGA | 120 nM | 14.4 nM | – | –
UACAAUCUAUCUGAGGAUAUCAUGAAAAAAACAUGAGGAUCACCCAUGUGCAGGAAAACUGCAUAUGAGAAGGCAGAUAGAUUGC | – | – | 671 nM | 29.3 nM
AGAUCCUGAGUCAGGAUAUAGAGACGGUAGUCGGGCUAGAAGGGACAUGAGGAUCACCCAUGUGGGUUCUUGCC | 10.7 nM | 13.1 nM | – | –
GUCCGGCUGCCACAGGAUAUACGUGGAUCGACAUGAGGAUCACCCAUGUAUAUCCUAAUAAUUGCGUAGAAGGGUGGUCAGCCGG | – | – | 1040 nM | 109 nM
GGGAGUGAAGGAUAUACAUGAGGAUCACCCAUGUGGGAGGAGAGAGGUGAGGAGGCUGGUAGAAGGUCAGGAUG | 60.2 nM | 51.2 nM | – | –
AAUUCACAUGAGGAUCACCCAUGUCAGGAUAUGGUGACGCGGGUUUCGGUGCGUGUUGCCAGAAGGGACAGCUA | 79.2 nM | 119 nM | – | –
UGUCGGAGCAGAGGAUAUUACAUGAGGAUCACCCAUGUAUGAACUAAUAGCUGGAAACAGCAAUGUAAGAAGGCUGCUCCGACA | 6.27 nM | 17.9 nM | – | –
GGUACUCAAAGAGUACAAGGACGAACAUGAGGAUCACCCAUGUAGGAUAUGCUACUCAAAGAGUAGCAGAAGGACAUGUGCAGC | 25.6 nM | 73 nM | – | –
AUAUCUUACCAAGGAUAUUUAAGAUUUGUGUAGACAUGAGGAUCACCCAUGUGGCGUUAGUCACGGGAGAAGGUGGUUUGAUAU | – | – | 140 nM | 648 nM
ACGUAUAGAGGAUAUACAGAAUAUUACAUGAGGAUCACCCAUGUUCUUCAAUGUAUAUUUGUAGAAGGCUAAUGAA | 60.7 nM | 281 nM | – | –

Sequence | apparent Kd [1] | apparent Kd [2] | apparent Kd [3] | apparent Kd [4]
UUGGACGUCGUAGGAUAUGUAGGAUAAUCCUACAUGAGGAUCACCCAUGUUGACAUGGAAGAAGGACAGAAGGACGAUGUCCAU | – | – | 1120 nM | 87.5 nM
UUACUGAUAUAGAAGGGUAUAUGGGAAUUACAUGAGGAUCACCCAUGUUUUAUAGGAUAUGUAUAUAGUAUUUAAUCAAGUUUA | 34.6 nM | 27.1 nM | – | –
CUCGUGUGAGGAUAUUCGGGCGGGCUCGUUUGGGUUUGUUUGGAGAAGGUACAUGAGGAUCACCCAUGUGCUGG | 51 nM | 175 nM | – | –
UUGGUGGUUUCCCGCGCUAAGAUAGGAGAAGGGUGACUGGACAUGAGGAUCACCCAUGUAUCGGCACAGGAUAUCCACAUUAAU | – | – | 223 nM | 334 nM
ACUAUACGAGGAUAUACUGACGGGCCUCAGGCGUCCAUGAGACAUGAGGAUCACCCAUGUAGAAGGCGUAUACU | 174 nM | 52 nM | – | –
AGCACGAAAGUGCAACGAUGUACGAGAAGGACAUGAGGAUCACCCAUGUUGCUGUAACUGCUUAUGUAGGAUAUCGUACAUCGA | – | 7.01 nM | – | –
ACCGAAUGAACAUGAGGAUCACCCAUGUACAGGAAACUGAAUGAGGAUAUCCAUAGCAAAGCUAUGGAGAAGGCAUGGGUCGGU | – | – | 363 nM | 110 nM
GACUGCGUUAUGAAGGAUAUCCGCGUCUGGACAUGAGGAUCACCCAUGUAUACUUGGAUCGUGCAGGAGAAGGUCAAGGGUGAUU | – | – | 90 nM | 265 nM
GUAUAUCACUAAGGAUAUCUGUAAUAUGUUGAAACAUGAGGAUCACCCAUGUUCAUGUAUUUAUAGGAGAAGGUAGAGAUAUAC | – | – | 4.34 nM | 4.15 nM
UUUCUUGGGCAAGGAUAUCCUGUGCGGUUCCGGCUCGUGUCUGUCACAUGAGGAUCACCCAUGUGGGAGAAGGUGCCUGCGGUA | 6.41 nM | 6.77 nM | – | –
AGAUGACAAAGUCAUCUCUGGCAGACAUGAGGAUCACCCAUGUAGGAUAUACUACUCAAAGAGUAGUAGAAGGACAUGUGUCUU | 35.9 nM | 99.4 nM | – | –
GGUGCGAUGUAGAAGGCAGAUCUGAUUCAGAUCUGAGGAUAUACAUGAGGAUCACCCAUGUUAAGGCACCGCACGAGAGUGCAA | 7.4 nM | 13.7 nM | – | –
GGCUGCGUUGUGAAGGAUAUCCGCGUCUGGACAUGAGGAUCACCCAUGUAUGCUUGGAUCGUGCCGGAGAAGGUCACGAAUGAUU | – | – | 34.5 nM | 15.9 nM
AGACUGCGUAGAAUUAGCAGCUGACAGGAUAUGACAUGAGGAUCACCCAUGUGAAAUAAGAAGAGUCAGAAGGGUCACGACACA | 11.3 nM | 9.89 nM | – | –
CCUAAACAUGAGGAUCACCCAUGUGAGGAUAUGAUGCAGCAGUGGUCUACGCUGUGCAUCAGAAGGUACAUGGU | 80.8 nM | 120 nM | – | –
UGUGUGUGGCAGGAUAUGCCGGUCGUAGGACGGGUAGAAGGGUCUACAUGAGGAUCACCCAUGUGGCCGGUUGG | 19.2 nM | 18.5 nM | – | –
GGUAGGUUCACAGGAUAUGCUAUCCUUUGGGUAGCAGAAGGGUGAUAACAUGAGGAUCACCCAUGUCCUACCGGGCGUGAGCCC | – | – | 1120 nM | 113 nM
AAUACAUGAGGAUCACCCAUGUUAUGAUCAAACAAUAUGAGUGAGGAUAUACUGAGUUAGUUAUGGUAGAAGGCACUGGGUUCA | – | – | 79.9 nM | 45.3 nM
GGAUAGGACAGAGGAUAUACGUGCUAGAGAUAAUAGCAAAAUUUCCUCACAUGAGGAUCACCCAUGUAGAAGGCUGUCCUAUCG | 19.5 nM | 250 nM | – | –
UGACGGAGCUGAGGAUAUAACAUGAGGAUCACCCAUGUAAGUCUCCAGGAAACUGGAGACAAUAGUUAGAAGGCAGCUCCGUCA | 14.6 nM | 19.4 nM | – | –
GCCGAAAAUGUGAGGAUAUACCUAUGGAAACAUAGGUAGAAGGCACAUGAGGAUCACCCAUGUGUUUCAACGGC | 21.5 nM | 107 nM | – | –
AAUUAACUCACAGGAUAUAGCAGAGGUCGAGUAAACUUACAGGCGACGAGGCUAGAAGGGUGACCACAUGAGGAUCACCCAUGU | – | – | 733 nM | 131 nM
UCAUAUUUACAAGGAUAUCAAUUAAUUAAACAUCCUACAUGAGGAUCACCCAUGUUAAAAUAUUAUGAGAAGGUGUAUUGUCGG | – | – | 32.7 nM | 40.3 nM
AAAAAUCGAGGAUAUACAUGAGGAUCACCCAUGUGGGACCAAGAAAACACAAAAGAAAGUAGAAGGCGAUAAAA | 29.2 nM | 113 nM | – | –
UAAAUCUUGUAAGGAUAUACACGAGAUUCAAGUGUAGAAGGUACUUACAUGAGGAUCACCCAUGUAUACAUGGAUAAUAGAUAU | – | – | 211 nM | 64.5 nM
AACACAACAUGAAACAUGAGGAUCACCCAUGUUGUUUGUAAUCAGGAUAUGAUCUCAAGAAUGAAUUAGAAGGGAUAUGGAUUU | – | – | 31.8 nM | 39.6 nM
GGAUAGGACAGAGGAUAUACGUGCUAGAGAUACUAGGAAAAUUUCCUCACAUGAGGAUCACCCAUGUAGAAGGCUGUCCUAUCG | 305 nM | 51.7 nM | – | –
